According to ChEMBL document CHEMBL1142116, “Mixed lignan-neolignans from Tarenna attenuata” (J Nat Prod, 2007):

Columns and labels:
Type in all cases: functional
[1] = test system: Radical scavenging activity; assay: Antioxidant effect assessed as DPPH radical scavenging activity
Method in brief: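 Compound at five concentrations (0.16–100.0 µM) mixed 1:1 with 0.1 mM DPPH in EtOH, 30 min at 37 °C, absorbance at 517 nm. Scavenging % = (Acontrol − Asample)/Acontrol × 100; IC50 from concentration series.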

PC-12 [2] = assay: Antioxidant effect against hydrogen peroxide-induced impairment in PC12 cells assessed as cell viability at 0.4 uM by MTT assay relative to control; details: Rattus norvegicus, read-out: Activity
Method in brief: (§1)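 PC12 cells seeded in RPMI 1640 with 10% newborn bovine serum; after 24 h, compound (0.4–50 µM) added together with freshly prepared H2O2 (0.2 mM final) in PBS for 1 h. Then MTT (0.5 mg/mL in PBS) for 4 h, lysis with 5% i-BuOH/10% SDS/0.004% HCl overnight, OD 570 nm; viability as % of untreated control; n = 5, mean ± SD.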

PC-12 [3] = assay: Antioxidant effect against hydrogen peroxide-induced impairment in PC12 cells assessed as cell viability at 2 uM by MTT assay relative to control; details: Rattus norvegicus, read-out: Activity; method in brief: as §1
PC-12 [4] = assay: Antioxidant effect against hydrogen peroxide-induced impairment in PC12 cells assessed as cell viability at 10 uM by MTT assay relative to control; details: Rattus norvegicus, read-out: Activity; method in brief: as §1
PC-12 [5] = assay: Antioxidant effect against hydrogen peroxide-induced impairment in PC12 cells assessed as cell viability at 50 uM by MTT assay relative to control; details: Rattus norvegicus, read-out: Activity; method in brief: as §1

Structure (SMILES) | IC50 [1] [µM] | viability at 0.4 µM (PC-12 [2]) [%] | viability at 2 µM (PC-12 [3]) [%] | viability at 10 µM (PC-12 [4]) [%] | viability at 50 µM (PC-12 [5]) [%]
CCOC(c1ccc(O)c(OC)c1)C(O)CO (stereo not given) | 132 | 54.1 | 54.9 | 56.8 | 57.3
CC1=NN(c2ccccc2)C(=O)C1 [EDARAVONE] | 27 | 55.5 | 53.1 | 47.8 | 25.6
COc1cc(C(O)C(CO)Oc2c(OC)cc([C@@H]3Oc4c(OC)cc(/C=C/C=O)cc4[C@H]3CO)cc2OC)ccc1O (stereo not given in full) | 147 | 56.9 | 56.8 | 62.6 | 64.8
COc1cc2c(c(OC)c1O)[C@@H](CO)[C@@H](c1cc(OC)c(OC)c(OC)c1)O2 | 45 | 61.4 | 58 | 58.2 | 55
COc1cc(C(O)C(CO)Oc2c(OC)cc([C@@H]3OC[C@@H]4C(=O)OC[C@@H]43)cc2OC)ccc1O (stereo not given in full) | 72 | 59.3 | 61.8 | 59.4 | 45.7

Further lines, with some results ahead:

IC50 [1] [µM] | Structure (SMILES) | viability at 0.4 µM (PC-12 [2]) [%] | viability at 2 µM (PC-12 [3]) [%] | viability at 10 µM (PC-12 [4]) [%] | viability at 50 µM (PC-12 [5]) [%]
201 | COc1cc(C(O)C(CO)Oc2ccc(C(O)C(CO)Oc3c(OC)cc([C@@H]4Oc5c(OC)cc(/C=C/C=O)cc5[C@H]4CO)cc3OC)cc2OC)ccc1O (stereo not given in full) | 52.8 | 47.9 | 64.4 | 55.9
55 | COc1cc([C@H](O)[C@@H](CO)Oc2c(OC)cc([C@@H]3OC[C@@H]4[C@H]3CO[C@H]4c3cc(OC)c(O[C@H](CO)[C@@H](O)c4ccc(O)c(OC)c4)c(OC)c3)cc2OC)ccc1O | 52.2 | 53.2 | 54.3 | 55.3
127 | COc1cc(C(O)C(CO)Oc2c(OC)cc(C(O)C(CO)Oc3c(OC)cc([C@@H]4Oc5c(OC)cc(/C=C/C=O)cc5[C@H]4CO)cc3OC)cc2OC)ccc1O (stereo not given in full) | 50.3 | 54.7 | 55.2 | 51
87 | COc1cc([C@H](O)[C@@H](CO)Oc2c(OC)cc([C@@H]3OC[C@@H]4[C@H]3CO[C@H]4c3cc(OC)c(O[C@H](CO)[C@@H](O)c4cc(OC)c(O)c(OC)c4)c(OC)c3)cc2OC)ccc1O | 51.9 | 54.3 | 54.7 | 54.1
